Screening results from PubChem BioAssay.
Rows were chosen to be rich in hits. Some 1.8% of all compounds tested hit in one or more screens of this group.
M5 antag – blocks acetylcholine activation of human M5 receptor. P08912. CHO-hM5 cells, Fluo-8 calcium fluorescence, ACh EC80. inhibition, % at 3 µM. 0.59% of 360,000 active. AID 624040;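 active = inhibition above a per-plate cutoff, the mean of that plate's test compounds plus 3 SD, cut at about 27% in these data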;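 also: 0% = acetylcholine EC80 with DMSO and 100% = DMSO without agonist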
CHRM5 PAM – positive allosteric modulators of human muscarinic M5 receptor | AID 624038 | 0.3% of 360,000 active | CHO-K1 hM5, Fluo-8 calcium, ACh EC20 PAM; 0% = ACh EC20, 100% = ACh EC100 | activation, % at 3 µM | P08912;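 active = activation above the run cutoff, the mean activation of all test compounds plus 3 SD, cut at about 18% in these data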
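Test system: CHO-K1 hM5 cells / Doses: single-point, 3 µM nominal / Times: Post-acetylcholine fluorescence recording 140 s / Technique: Fluo-8 calcium fluorescence / Measure: Max/basal fluorescence ratio as % of EC20–EC100 ACh window / Benchmarks: low control EC20 acetylcholine (0%), high control EC100 acetylcholine (100%) / Replicates: one well per compound, no replicates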
CHRM4 agonist – CHRM4 agonism in calcium assay | P08173 | CHO-K1 hM4/Gqi5, Fluo-8 calcium fluorescence; vehicle 0%, full acetylcholine response 100% | AID 624127 | activation, % at 3 µM | 0.14% of 360,000 active;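 active = activation above the run mean over all test wells plus 3 SD, cut at about 32% in these data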;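 also: peak over basal fluorescence ratio per well then scaled between controls; 0% = DMSO wells and 100% = acetylcholine at EC100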
Target sequence (P08173 whole entry, looked up): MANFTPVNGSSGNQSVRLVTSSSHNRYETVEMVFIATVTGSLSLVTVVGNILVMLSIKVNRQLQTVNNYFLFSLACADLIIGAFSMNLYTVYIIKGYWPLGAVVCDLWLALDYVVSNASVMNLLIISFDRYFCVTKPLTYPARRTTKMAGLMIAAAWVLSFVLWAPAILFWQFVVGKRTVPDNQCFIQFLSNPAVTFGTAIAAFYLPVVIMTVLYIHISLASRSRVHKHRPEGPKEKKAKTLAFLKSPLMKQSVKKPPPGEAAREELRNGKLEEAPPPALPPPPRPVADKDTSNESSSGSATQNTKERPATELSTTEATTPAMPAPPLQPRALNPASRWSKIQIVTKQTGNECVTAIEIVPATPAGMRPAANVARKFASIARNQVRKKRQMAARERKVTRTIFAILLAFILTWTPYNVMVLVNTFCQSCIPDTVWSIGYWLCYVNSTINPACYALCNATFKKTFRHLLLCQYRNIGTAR
M4 antag – blocks acetylcholine activation of human M4 receptor. 0.73% of 360,000 active. CHO-hM4 cells, ACh EC80, Fluo-8 calcium fluorescence. inhibition, % at 3 µM. P08173. AID 624125;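 active = inhibition above its plate's cutoff, the mean inhibition of sample wells plus 3 SD, cut at about 27% in these data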;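 also: 0% = acetylcholine EC80 with DMSO and 100% = DMSO without agonist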
M5 ag – agonists of human muscarinic M5 receptor (CHRM5); P08912; CHO-K1 hM5 cells, Fluo-8 calcium fluorescence; 0% DMSO wells, 100% maximal acetylcholine response; 0.19% of 360,000 active; activation, % at 3 µM;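 active = activation above the run's mean over test compounds plus 3 SD, cut at about 23% in these data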;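 also: signal is peak over basal fluorescence ratio across the kinetic read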
CHRM4 PAM – CHRM4 positive allosteric modulation. P08173. CHO-K1 hM4/Gqi5, Fluo-8 calcium fluorescence, ACh EC20; 0% = ACh EC20, 100% = maximal ACh. activation, % at 3 µM. 0.4% of 360,000 active. AID 624126;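 active = activation above its plate's cutoff, the mean activation of sample wells plus 3 SD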
* hit, by the source's call.

SMILES	M5 antag	CHRM5 PAM	CHRM4 agonist	M4 antag	M5 ag	CHRM4 PAM
Fc1ccc(C2=CC(c3ccc(Br)o3)n3ncnc3N2)cc1 (configuration not stated)	0	-6	3	2	3	-7
O=C1CCC(=O)N1c1ccc(NC2CCN(Cc3ccccc3)CC2)c([N+](=O)[O-])c1	5	-1	0	8	-19	-24
Cc1ccc(NC(=O)c2cncc(Br)c2)c([N+](=O)[O-])c1	-1	-2	1	-9	0	23*
C/C(Cl)=C\Cn1c(N2CCCC2)nc2c1c(=O)n(C)c(=O)n2C	2	6	1	4	-4	3
COc1ccc(C(=O)Nc2ccc3cn[nH]c3c2)c(OC)c1	-1	1	0	3	0	0
CC(=O)Nc1ccc(Nc2ncnc3c2cnn3-c2cccc(C)c2)cc1	-4	4	0	0	0	5
Cc1ccc(C)c(NC(=O)CN(C)C(=O)c2cc3ccccc3o2)c1	-1	6	4	5	3	3
COc1ccc(Oc2c(OC)cc([N+](=O)[O-])c3ncccc23)cc1	7	-3	0	-8	5	-1
CNS(=O)(=O)c1ccc(NC(=O)c2ccccn2)cc1	7	-1	3	-2	1	28*
O=C(CN1CCC(NC(=O)c2cccc(F)c2)CC1)NCc1cccs1	17	-1	3	-3	-1	24*
CN(C)CCNc1nc2sc3c(c2c(=O)n1CCc1ccccc1)CCCCC3	17	-19	19	31*	8	-13
COc1ccc(/C=C(/NC(=O)c2ccco2)C(=O)Nc2cccc(C(=O)O)c2)cc1	10	-2	2	-6	-3	1
Cc1ccc(-c2csc(NC(=O)c3cc([N+](=O)[O-])ccc3N3CCOCC3)n2)cc1	8	0	0	1	-3	3
COc1cc(NC(C)CCCN)c2ncccc2c1Oc1ccccc1 (configuration not stated)	22	25*	1	8	0	2
O=C(NCCCc1ccccc1)c1ccc(-n2cncn2)c([N+](=O)[O-])c1	8	-2	4	-11	-1	11
N#CC1=C(N)OC(c2ccccc2)=C(C#N)C1c1ccc2c(c1)OCO2 (configuration not stated)	6	-13	3	4	2	4
C=CC[C@H](CC(=O)N(CCO)Cc1ccccc1)C(=O)N[C@@H](COC(=O)[C@@H](CC=C)Cc1ccc(F)cc1)Cc1c[nH]c2ccccc12	1	-3	8	18	1	-12
C=CCc1c(C)[nH]c2c(OC)cccc2c1=S	-5	-1	-1	-2	1	5
COc1ccc(C(CNC(=O)c2[nH]c(C)c(C(C)=O)c2C)N2CCOCC2)cc1 (configuration not stated)	14	5	0	-2	1	4
CC(C)c1cc(C(=O)NCc2ccc(F)cc2)c(N)s1	-6	18*	9	-6	4	2
CCCCc1c(-c2cccc(OC)c2)ncn1CCc1ccccc1OC	33*	-22	9	41*	-1	-14
OC(C#CCCN1CCCCC1)(c1ccccc1)C1CCCCC1 (configuration not stated)	98*	-32	3	97*	-20	-59
CCC(C)(C)c1ccc(OCCCC[n+]2cccc(C)c2C)c(C(C)(C)CC)c1	47*	-27	9	62*	-19	-16
CCCN1C2=C(C(=O)CC(C)(C)C2)C(c2ccc(F)cc2)C2=C1c1ccccc1C2=O (configuration not stated)	-4	11	-1	-4	0	30*
CC(C)C[C@H]1CNC(=O)C(=O)N1C[C@@H]1CCCN1C[C@H](Cc1ccc(O)cc1)N1C[C@H](Cc2ccccc2)N(CC2CCCCC2)C(=O)C1=O	7	-11	-1	37*	-3	0
SMILES	M5 antag	CHRM5 PAM	CHRM4 agonist	M4 antag	M5 ag	CHRM4 PAM
COc1ccc(NC(=O)c2ccco2)cc1N	-2	20*	3	-9	-2	5
CCCCn1c(N)c(N(CC(C)C)C(=O)C2CCN(S(=O)(=O)c3ccc(F)cc3)CC2)c(=O)[nH]c1=O	-27	14	1	-12	-1	7
CN1CCN(CCCNC(=O)CCc2nnc3n(Cc4ccccc4Cl)c(=O)c4ccccc4n23)CC1	-1	5	2	-6	-6	16*
CS(=O)(=O)c1ccc(C(=O)CN2C(=O)NC3(CCCc4ccccc43)C2=O)cc1 (configuration not stated)	8	5	4	-7	2	3
C=C(Cl)COc1ccc2c(C)cc(=O)oc2c1	-14	18*	-2	8	-4	10
CC(NC(=O)Cn1ccsc1=N)C12CC3CC(CC(C3)C1)C2 (configuration not stated)	-2	-1	6	-7	-10	-3
Cc1ccc2nc(-c3ccc(NC(=O)C(C)Sc4nncs4)cc3)sc2c1 (configuration not stated)	8	-3	8	29*	6	5
COC(=O)c1ccc(NC(=O)CNC(=O)c2sc3ccccc3c2Cl)cc1	11	-8	0	-1	1	22*
Cc1ccc(CNC(=O)CNC(=O)c2ccc(Br)o2)cc1	12	-5	1	-16	-6	7
COC(=O)c1cn(CC(C)n2c(=O)c3ccccc3n2Cc2cc(C(C)C)no2)nn1 (configuration not stated)	2	-1	1	7	-1	1
CCC(=O)N(c1nnc(SCC(=O)Nc2ccccc2Cl)s1)C1CC1	-1	4	1	-1	-5	2
O=C(NC(Cc1ccccc1)C(=O)O)/C(=C\c1ccc(Br)cc1)NC(=O)c1ccc(Br)o1 (configuration not stated)	-8	6	0	15	2	-4
COc1cc(/C=C(\C#N)c2nc3ccccc3o2)ccc1O	46*	-24	30	20	53*	-23
O=C(C1CC1)n1cc(C(=S)N2CCOCC2)c2ccccc21	-8	13	4	1	-4	21*
COc1cc(-c2cc(C(=O)Nc3ccc(S(=O)(=O)NCc4ccco4)cc3)c3ccccc3n2)cc(OC)c1OC	21	-15	18	46*	2	-25
CC1CC(C)CN(c2ncc3c(n2)CC(c2ccc(Cl)cc2)CC3=O)C1 (configuration not stated)	-6	39*	1	6	6	7
Cc1ccccc1-n1c(SCC(=O)N2CCCC2)nnc1-c1ccccn1	-21	19*	1	-4	2	6
